An excerpt weighted towards active compounds, which were near 2.1% of everything screened.
IEC-6 tox – counter-screen for KLF5 inhibitors: cytotoxicity in IEC-6 cells | AID 1825 | inhibition, % at 5 µM | IEC-6 cytotoxicity, luminescence viability | hit rate 0.78% among 290,000; in the data active = inhibition above about 22%
b-catenin transl – alters nuclear translocation of beta-catenin in HeLa cells | immunofluorescence imaging | AID 1665 | hit rate 0.3% among 190,000 | nuclear translocation activity, % at 5 µM;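 active = nuclear translocation activity above 50% at 5 µM, with a well cell count of 50 or more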;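 note: per-cell ratio of nuclear to cytoplasmic median beta-catenin stain intensity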
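Signal – beta-catenin immunofluorescence imaging with DAPI · Test system – human HeLa cell line · Dosing – 5 µM primary single dose, 0.1% DMSO, 0.02–20 µM confirmation series · Measure – % activation, nuclear-to-cytoplasmic median beta-catenin signal ratio per cell · Incubation – 24 h compound exposure at 37°C, 5% CO2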
BaF3 tox – parental Ba/F3 viability inhibition as JAK2V617F counter-screen; inhibition, % at 5.6 µM; hit rate 1.1% among 220,000; CellTiter-Glo ATP luminescence;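 active = inhibition above a per-campaign cutoff, the mean inhibition of all tested compounds plus 3 SD, cut at about 27% in these data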
KLF5 inh – kruppel-like factor 5 inhibition | inhibition, % at 5 µM | hit rate 0.23% among 290,000 | DLD-1 KLF5 promoter-luciferase reporter, luminescence;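 active = inhibition above a per-plate limit of that plate's mean compound inhibition plus 3 SD, cut at about 60% in these data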;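 note: higher means less KLF5 promoter-driven luciferase light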
MT stabilizer – microtubule stabilization, imaging screen; AID 2205; hit rate 0.83% among 200,000; % tubulin-high responders, % at 10 µM; HeLa tubulin immunostaining HCS, 24 h; share of cells brighter than vehicle mean+2SD;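 active = plate Z-score above 3 for both tubulin-high and condensed-nucleus cell shares, with cell loss under 80%, at 10 µM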;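 note: anti alpha tubulin signal scored within the nucleus-defined area of each cell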
Ba/F3 V617F tox – lowers viability of Ba/F3 cells expressing EpoR and JAK2V617F; inhibition, % at 5.6 µM; ATP luminescence; AID 1446; hit rate 1.1% among 220,000;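 active = inhibition above the campaign mean plus 3 SD over all tested compounds, cut at about 24% in these data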;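 note: cytokine-independent growth of Ba/F3 cells driven by EpoR plus mutant JAK2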
BaF3 parental 2 – counter-screen for JAK2V617F inhibitors: parental Ba/F3 viability inhibitors; shares compounds with Ba/F3 V617F tox; CellTiter-Glo luminescence; cells kept alive by added IL-3; inhibition, % at 5.6 µM; hit rate 31% among 580; AID 1520;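 active = cell growth inhibition above the hit limit set in the earlier mutant JAK2 cell screen, cut at about 27% in these data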
JAK2V617F conf – confirmation: loss of viability in JAK2V617F-dependent Ba/F3 cells. shares compounds with Ba/F3 V617F tox. inhibition, % at 5.6 µM. AID 1521. Ba/F3 EpoR-JAK2V617F viability, CellTiter-Glo luminescence. hit rate 66% among 580;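 active = mean inhibition above the hit cutoff derived in the earlier primary screen, cut at about 25% in these data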;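 note: higher means lower luminescence from reduced cell ATP and viability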
Hits are given with their value.

`COc1cccc(-n2nnnc2S(C)(=O)=O)c1` gave IEC-6 tox 39, BaF3 tox inactive, KLF5 inh inactive, MT stabilizer inactive, Ba/F3 V617F tox 52, BaF3 parental 2 32 and JAK2V617F conf 95.
For O=C(Nc1ncccn1)C12CC3CC(CC(C3)C1)C2 the results were IEC-6 tox inactive, b-catenin transl inactive, BaF3 tox inactive, KLF5 inh inactive and Ba/F3 V617F tox inactive.
`C=CCN=C1NN=C(c2cc(C)n(CCOC)c2C)CS1` gave IEC-6 tox inactive, b-catenin transl inactive, BaF3 tox inactive, KLF5 inh inactive, MT stabilizer inactive and Ba/F3 V617F tox inactive.
`CCN(C(=O)C(C)Cl)c1ccccc1` (centres undefined) gave IEC-6 tox inactive, b-catenin transl inactive, BaF3 tox inactive, KLF5 inh inactive, MT stabilizer inactive and Ba/F3 V617F tox inactive.
CC(Cl)C(=O)Nc1ccccc1C#N (centres undefined) was read as IEC-6 tox inactive, b-catenin transl inactive, BaF3 tox inactive, KLF5 inh inactive, MT stabilizer inactive and Ba/F3 V617F tox inactive.
`COc1ccccc1N1CCN(C(=O)CCC(=O)Nc2nnc(C(C)C)s2)CC1` gave IEC-6 tox inactive and KLF5 inh inactive.
For COc1ccccc1C(C[N+](=O)[O-])c1c(N)n(C)c(=O)n(C)c1=O (centres undefined) the results were IEC-6 tox inactive, b-catenin transl inactive, BaF3 tox inactive, KLF5 inh inactive, Ba/F3 V617F tox 37, BaF3 parental 2 inactive and JAK2V617F conf 96.
Screening N#C/C(=N\Nc1ccc(Cl)cc1)C(=O)c1ccccc1 returned IEC-6 tox inactive, b-catenin transl inactive, BaF3 tox inactive, KLF5 inh inactive, MT stabilizer inactive and Ba/F3 V617F tox inactive.
CCCCCCCOc1ccc(OC(=O)c2ccncc2)cc1 was read as IEC-6 tox inactive, BaF3 tox inactive, KLF5 inh inactive, MT stabilizer inactive, Ba/F3 V617F tox 52, BaF3 parental 2 65 and JAK2V617F conf 93.
For CCN(CC)CCCNC(=O)c1cc(-c2ccc(Cl)cc2)on1 the results were IEC-6 tox inactive, b-catenin transl inactive, BaF3 tox inactive, KLF5 inh inactive, MT stabilizer inactive, Ba/F3 V617F tox 24, BaF3 parental 2 inactive and JAK2V617F conf inactive.
`O=C(O)CCC(=O)Nc1ccc(Oc2ncnc3cc(Cl)ccc23)nc1` gave IEC-6 tox inactive, b-catenin transl inactive, BaF3 tox inactive, KLF5 inh inactive and Ba/F3 V617F tox inactive.
For N#CC1=C(SCC(=O)c2ccc(Cl)cc2)NC2=C(C(=O)CCC2)C1c1ccco1 (centres undefined) the results were b-catenin transl 83.2.
`C=CCOc1c(Br)cc(CNc2ccc3[nH]c(=O)[nH]c3c2)cc1OCC` gave IEC-6 tox inactive, b-catenin transl inactive, BaF3 tox inactive, KLF5 inh inactive, MT stabilizer inactive, Ba/F3 V617F tox 32, BaF3 parental 2 35 and JAK2V617F conf 74.
CC1(C)CC(=O)c2cnc(NC(=O)CCc3ccccc3)nc2C1 was read as IEC-6 tox inactive, b-catenin transl inactive, BaF3 tox inactive, KLF5 inh inactive, MT stabilizer inactive, Ba/F3 V617F tox 95, BaF3 parental 2 inactive and JAK2V617F conf inactive.
Screening Cc1ccc(C)c(C(=O)CSc2nc(N)cc(=O)[nH]2)c1 returned IEC-6 tox inactive and KLF5 inh inactive.
For CCOc1ccccc1N=CC1=C(O)CC(c2ccccc2)CC1=O (centres undefined) the results were IEC-6 tox inactive, b-catenin transl inactive, BaF3 tox inactive, KLF5 inh inactive, MT stabilizer inactive and Ba/F3 V617F tox inactive.
Screening CCOc1ccc(-c2cc(C(=O)N3CCN(C)CC3)c3ccccc3n2)cc1 returned IEC-6 tox inactive, BaF3 tox inactive, KLF5 inh inactive, MT stabilizer inactive and Ba/F3 V617F tox inactive.
CC(C)Oc1ccc(C2CC(=O)N(C)C2=O)cc1 (centres undefined) was read as IEC-6 tox inactive and KLF5 inh inactive.
For O=C(CCCC(=O)Nc1ccccc1Br)N/N=C/c1c(F)cccc1Cl the results were IEC-6 tox inactive and KLF5 inh inactive.
Screening Cc1cccc(NC(=O)c2cnn3ccccc23)c1C returned IEC-6 tox inactive, b-catenin transl inactive, BaF3 tox inactive, KLF5 inh inactive, Ba/F3 V617F tox 28, BaF3 parental 2 inactive and JAK2V617F conf 25.
`Cc1cccc(COC(=O)Nc2ccc(NC(=O)c3ccccc3Cl)cc2)c1` gave IEC-6 tox inactive and KLF5 inh inactive.
For Cc1ccc(C)c(-n2c(=O)c(C#N)cc3c(=O)n4ccccc4nc32)c1 the results were IEC-6 tox inactive, b-catenin transl inactive, BaF3 tox inactive, KLF5 inh inactive, MT stabilizer inactive, Ba/F3 V617F tox 61, BaF3 parental 2 inactive and JAK2V617F conf inactive.
O=C(COc1ccc2c3c(c(=O)oc2c1)CCC3)NCC(O)c1ccccc1 (centres undefined) was read as IEC-6 tox inactive and KLF5 inh inactive.
Screening NS(=O)(=O)c1ccc(Sc2nc3ccccc3s2)c([N+](=O)[O-])c1 returned IEC-6 tox inactive, b-catenin transl inactive, BaF3 tox inactive, KLF5 inh inactive, Ba/F3 V617F tox 65, BaF3 parental 2 36 and JAK2V617F conf 93.
Screening O=C(CSc1cn(CCNC(=O)c2cccs2)c2ccccc12)NCc1ccccc1 returned IEC-6 tox inactive, b-catenin transl inactive, BaF3 tox inactive, KLF5 inh inactive, MT stabilizer inactive and Ba/F3 V617F tox inactive.
`CCCn1c(CN(C)Cc2ccccc2)nc2c1c(=O)n(C)c(=O)n2C` gave IEC-6 tox inactive, b-catenin transl inactive, BaF3 tox inactive, KLF5 inh inactive, MT stabilizer inactive, Ba/F3 V617F tox 35.4, BaF3 parental 2 inactive and JAK2V617F conf 58.0.
Oc1ccc(/C=C/c2ccnc3ccccc23)cc1 was read as IEC-6 tox inactive, BaF3 tox inactive, KLF5 inh inactive, MT stabilizer inactive, Ba/F3 V617F tox 47, BaF3 parental 2 inactive and JAK2V617F conf 42.
Screening Cc1ccc(CNC(=O)Nc2ccc(OC(F)(F)F)cc2)n1C returned IEC-6 tox inactive and KLF5 inh inactive.
Screening Cc1ccc2c(c1)N(CC(=O)NCC(C)c1ccccc1)C(=O)c1cccnc1O2 (centres undefined) returned IEC-6 tox inactive and KLF5 inh inactive.
For Nc1c(C(=O)OCC2CCCO2)c2nc3ccccc3nc2n1-c1ccc2c(c1)OCCO2 (centres undefined) the results were IEC-6 tox inactive, b-catenin transl inactive, BaF3 tox inactive, KLF5 inh inactive, MT stabilizer inactive, Ba/F3 V617F tox 95.8, BaF3 parental 2 inactive and JAK2V617F conf inactive.
